Only some compounds are listed: those with a hit (about 2.3% of all), similar ones and a draw of the others.
TRPC4 potent = positive allosteric modulators of TRPC4, primary screen, cell-based, mouse TRPC4beta, HEK293 mu-opioid, Fluo-4 calcium; 0.42% of 310,000 active; Short transient receptor potential channel 4 (Mus musculus), Q9QUQ5; B-score at 10 µM; AID 2227, 2009; DAMGO EC20, Fluo-4 Ca2+ flux; stronger effect = higher value;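 active means B-score of calcium response area above 5 SD of library B-scores, with initial fluorescence ratio within 5 SD of library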;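 further: B-score of integrated fluorescence ratio over time as area under calcium response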
Target sequence (Q9QUQ5 whole entry, looked up): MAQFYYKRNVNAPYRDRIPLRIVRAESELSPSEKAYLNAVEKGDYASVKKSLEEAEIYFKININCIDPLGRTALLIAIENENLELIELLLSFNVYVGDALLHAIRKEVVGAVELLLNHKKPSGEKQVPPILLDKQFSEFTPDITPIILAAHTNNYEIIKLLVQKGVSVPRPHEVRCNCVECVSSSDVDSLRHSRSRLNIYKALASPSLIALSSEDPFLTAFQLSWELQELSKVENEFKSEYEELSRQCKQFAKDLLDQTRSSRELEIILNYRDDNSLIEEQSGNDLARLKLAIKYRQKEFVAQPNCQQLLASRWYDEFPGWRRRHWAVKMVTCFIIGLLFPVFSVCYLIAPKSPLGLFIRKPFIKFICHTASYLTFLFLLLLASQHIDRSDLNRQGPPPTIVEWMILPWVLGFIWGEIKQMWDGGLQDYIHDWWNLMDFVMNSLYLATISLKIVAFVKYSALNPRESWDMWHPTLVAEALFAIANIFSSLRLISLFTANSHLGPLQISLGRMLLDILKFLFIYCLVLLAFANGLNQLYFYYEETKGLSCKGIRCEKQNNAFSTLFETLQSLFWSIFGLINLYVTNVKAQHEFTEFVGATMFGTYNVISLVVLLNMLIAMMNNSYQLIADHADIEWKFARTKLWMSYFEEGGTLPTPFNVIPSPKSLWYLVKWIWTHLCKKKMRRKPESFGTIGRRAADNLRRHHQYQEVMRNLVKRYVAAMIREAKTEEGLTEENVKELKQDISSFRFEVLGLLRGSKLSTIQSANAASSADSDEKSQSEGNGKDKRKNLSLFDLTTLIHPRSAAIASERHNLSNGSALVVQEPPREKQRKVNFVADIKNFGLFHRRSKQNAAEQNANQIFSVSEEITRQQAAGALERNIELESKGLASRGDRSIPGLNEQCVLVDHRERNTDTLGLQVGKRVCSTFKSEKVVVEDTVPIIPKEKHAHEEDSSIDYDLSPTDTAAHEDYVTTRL
TRPC6 inh = mouse TRPC6 channel inhibitors, primary screen, cell-based, HEK293, membrane potential dye. 1.1% of 310,000 active. ACh-evoked depolarization; stronger effect = lower value. AID 2553, 2010. Short transient receptor potential channel 6 (Mus musculus), Q61143. B-score at 10 µM;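 active means B-score under library mean minus 3 SD, initial fluorescence not abnormally high, positive integrated signal ratio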;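 further: B-score derived from integrated fluorescence ratio over the kinetic read; more negative B-score means stronger inhibition of depolarization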
TRPC4 inh = inhibitors of mouse TRPC4 channel, primary screen, Fluo4 calcium, HEK293 TRPC4beta/mu-opioid cells; DAMGO-evoked Fluo4 calcium flux; stronger effect = lower value; B-score at 10 µM; 0.39% of 300,000 active; AID 2247, 2010;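 active means B-score over 3 SD under the library average, no early fluorescence shift, positive overall ratio signal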
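Assay system: HEK293 cells with stable TRPC4beta plus mu-opioid receptor expression. Dosing: single dose. Measured by: Fluo4 Ca2+ flux fluorescence. Also added: DAMGO in two steps, submaximal then maximal. Read-out: B score from integrated Fluo4 fluorescence ratio.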
TRPC6 activator = mouse TRPC6 channel activators, primary screen, cell-based, HEK293, membrane potential dye | 0.13% of 310,000 active | AID 2550, 2010 | B-score at 10 µM | HEK293-TRPC6 membrane potential dye fluorescence; stronger effect = higher value;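 active means B-score of the integrated fluorescence ratio above library mean plus 3 SD, and starting fluorescence ratio within library mean plus 5 SD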;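 further: higher score means more depolarization so channel activation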
TRPC4 agonist = activators of mouse TRPC4 channel, primary screen, Fluo4 calcium, HEK293 TRPC4beta/mu-opioid cells; Fluo4 calcium fluorescence; stronger effect = higher value; B-score at 10 µM; 0.49% of 310,000 active;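 active means B-score above 5 SD of library B-scores, and initial fluorescence ratio not above library mean plus 5 SD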;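 further: positive B-score marks a calcium rise read as TRPC4 activation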
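Material: TRPC4beta and mu-opioid receptor HEK293 stable cells | Incubation: 45 min room-temperature Fluo4 loading, 110 s read | Detection: Kinetic Fluo4 calcium fluorescence | Measure: Integrated baseline-normalised fluorescence ratio, converted to per-well B score | Benchmarks: Low control buffer alone, high control maximal DAMGO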
Starred values were filed as active, the others as inactive; i = inactive.

SMILES	TRPC4 potent	TRPC6 inh	TRPC4 inh	TRPC6 activator	TRPC4 agonist
Cc1oc(-c2ccc(Cl)cc2)nc1CSCC(=O)NC1CCN(Cc2ccccc2)CC1	12*	i	i	i	i
O=C(O)CN1C(c2ccccc2O)Nc2ccc(Br)cc2C1c1ccccc1 (configuration not stated)	i	i	-5*	i	i
CCN1CCN(c2ccc(S(=O)(=O)N3CCCCC3)cc2NC(=O)c2cccc(C(F)(F)F)c2)CC1	29*	i	i	i	i
S=C(NCCc1cnc[nH]1)NC1CCCC1	i	i	i	i	98*
CN(C)C(CNC(=O)c1ccc(C2SCCS2)cc1)c1ccccc1 (configuration not stated)	i	i	-5*	i	i
O=C(N/N=C/c1cccnc1)c1ccccc1OCc1ccc(Cl)cc1	i	i	-6*	i	100*
O=C1CCCc2c1[nH]c1ccc(Cl)cc21	i	i	i	i	i
Cc1ccc(C)c(OCCn2ccnc2)c1	i	i	i	i	i
CC(NCC(O)COCCC12CC3CC(CC(C3)C1)C2)c1ccccc1 (configuration not stated)	i	i	i	i	83*
Cc1ccsc1C(C(=O)NC(C)(C)C)N(Cc1ccco1)C(=O)c1csnn1 (configuration not stated)	i	i	i	i	i
O=C(Nc1ccccc1)C1=C[C@H](c2ccc3c(c2)OCO3)C[C@H](OCc2ccc(CO)cc2)O1	10*	i	i	i	i
O=C(COC(=O)/C=C/c1ccccc1Cl)NC1CCCCCC1	i	i	i	i	i
CC1(c2cc([N+](=O)[O-])cc([N+](=O)[O-])c2)CC(C)(C)N(C(=O)c2ccccc2)c2ccccc21 (configuration not stated)	i	i	i	i	i
O=C(O)c1[nH]c2ccc([N+](=O)[O-])cc2c1-c1ccccc1	i	i	i	i	i
O=C(Nc1ncn[nH]1)c1cccc(S(=O)(=O)N2CCOCC2)c1	i	i	i	i	i
CC(C)CN(C(=O)CC1CCCC1)c1c(N)n(Cc2ccccc2)c(=O)[nH]c1=O	i	i	i	i	i
CCOc1ccc(CSC(=N)N)cc1Cl	i	i	i	i	120*
O=C(NCCCN1CCCC1=O)c1ccc(S(=O)(=O)Nc2ccccc2F)cc1	i	i	i	i	i
Cc1ccc2[nH]c(C(=O)NN=C3CCCCC3)c(-c3ccccc3)c2c1	10*	i	i	i	i
CC(C)c1c(C(=O)N/N=C/C2CC=CCC2)nnn1-c1nonc1N (configuration not stated)	i	i	i	i	i
CCOC(=O)c1ccc2ncc(C(=O)OCC)c(NCCN3CCOCC3)c2c1	i	i	i	i	i
OC(C#CCN1CCOCC1)c1cccs1 (configuration not stated)	i	i	i	i	77*
Cc1cc(C(F)(F)F)nn1CC(=O)N1CCOCC1	i	i	i	i	i
CN(C)C(CNC(=O)Cc1cccc(C(F)(F)F)c1)c1ccco1 (configuration not stated)	i	i	i	i	90*
CCC1CCCCN1S(=O)(=O)c1ccc(C(=O)N(CCCN(C)C)c2nc3cc4c(cc3s2)OCO4)cc1 (configuration not stated)	i	i	i	i	130*
SMILES	TRPC4 potent	TRPC6 inh	TRPC4 inh	TRPC6 activator	TRPC4 agonist
COc1ccc([N+](=O)[O-])cc1NCc1cccnc1	i	i	i	i	i
CC(=O)Oc1ccc(/C=C(\NC(=O)c2ccco2)C(=O)NCc2ccco2)cc1	i	i	i	i	i
CC(=O)C12CCCCC1CC1[C@@H]3CC(C)C4=CC(=O)CC[C@]4(C)C3CC[C@@]12C (some centres not stated)	12*	i	i	i	i
Nc1sc(-c2ccccc2)n[n+]1Cc1cccc2cccnc12	i	i	i	i	58*
CCN1CCC(NC(=O)Nc2ccc(F)cc2)CC1	i	i	i	i	i
Cn1c(=O)c2sccc2n2c(CCCC(=O)NC3CCN(Cc4ccccc4)CC3)nnc12	14*	i	i	i	i
CCOc1cc(/C=N/NC(=O)CN2CCCCC2)ccc1OCc1ccc(Cl)cc1	i	i	i	i	i
CCN=C1SC(C(=O)Nc2cccc(Br)c2)CC(=O)N1CC (configuration not stated)	i	i	i	i	i
CCCCn1c(=NC(=O)c2cccnc2)c(C(=O)OCC)cc2c(=O)n3ccccc3nc21	46*	i	i	i	i
O=c1c2cc(Cl)ccc2nc(-c2ccc([N+](=O)[O-])cc2)n1O	i	i	i	i	45*
COc1cn(-c2ccccc2)nc1C(=O)NCc1ccccc1	i	i	i	i	i
CC(C)Cn1c(O)c(N=NC(=O)c2cccc(S(=O)(=O)N3CCCCC3)c2)c2ccccc21	17*	i	i	i	i
CS(=O)(=O)Nc1nc2n(n1)C(c1ccccc1)CC(c1ccccc1)N2 (configuration not stated)	i	i	-6*	i	i
CC(CNC(=O)c1ccccc1Cl)NC(=O)c1ccccc1Cl (configuration not stated)	i	i	i	i	i
Clc1ccc(-n2cc(-c3ccc(Br)cc3)[n+]3c2CCCCC3)cc1	i	i	-6*	i	i
O=C(O)c1ccc(NC2=Nc3cccc4cccc2c34)cc1	i	i	i	i	i
Cc1cccn2c(=O)c(/C=C(\C#N)C(=O)NC3CCS(=O)(=O)C3)c(N3CCC(C(N)=O)CC3)nc12 (configuration not stated)	i	i	i	i	i
CCOc1ccccc1C(=O)NC1CC2CCCC(C1)N2Cc1ccc(C)cc1 (configuration not stated)	i	i	i	i	i
CCOc1cc(CN2CCN(c3ccc(C(C)=O)cc3)CC2)ccc1OC	11*	i	i	i	i
CC(C)CN1CCC(=O)N([C@H](CSc2ccc(Br)cc2)Cc2ccccc2)CC1	i	i	i	i	i
COc1cc(NC(=O)Cc2cccs2)cc(OC)c1	i	i	i	i	i
CC(=O)c1ccc(Nc2nc(C)cc(C)n2)cc1	i	i	i	i	i

Source: PubChem (Johns Hopkins Ion Channel Center)
